Where two headings read alike, the source gives them in different places.
How the values were obtained:
[1] = tested on: E10.5 embryo cultures of Sptlc2^f/f Cdh5^CreERT2 mice; assay: Rescue experiments using ex-vivo embryo culture; design: species or system mouse; details: 25 nM 1-deoxySO-BSA; 24 hours; 4-OH-TMX
How it was run: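 Embryos were cultured in DMEM-F12 with 15% KSR, N2, Glutamax and Pen-Strep. Medium held 1 µM 4-OH-TMX, 5 µM sphingolipid-precursor-BSA and 25 nM test compound-BSA; controls received vehicle-BSA instead. Culture ran in O2-flushed sealed 50 mL tubes on a roller at 37°C, 5% CO2, for 24 h.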

[2] = tested on: human ESC-derived cardiomyocytes; assay: Cardiomyocyte differentiation of hESCs; format: cell-based; details: for gene expression in DKO cultures / fraction of TNNT2+ cells in DKO cultures: NR2F1/2 DKO
mouse LECs = format: cell-based
How it was run: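 LECs were isolated from collagenase D/dispase-digested mouse lymph nodes and grown overnight in semi-synthetic medium (DMEM, Hepes, 1% BSA, ITS-A, 1% FBS) with 1 µM sphingolipid-precursor-BSA. Deletion was induced with 0.5–1 µM 4-OH-TMX. Test compound-BSA (50–100 nM) or vehicle was added, with media renewed daily. At 24 h, cells were fixed and immunostained for NR2F2, Prox1 and […], then imaged by confocal microscopy.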

[3] = target: NR2F1(LBD)-GAL4(DBD) fusion protein (Mus musculus, UniProt Q60632); assay: NR2F1; format: cell-based; details: Figure S1C
NR2F1(LBD)-GAL4(DBD) fusion protein, sequence (P04386 1-147 partner limits assumed, one chain of several): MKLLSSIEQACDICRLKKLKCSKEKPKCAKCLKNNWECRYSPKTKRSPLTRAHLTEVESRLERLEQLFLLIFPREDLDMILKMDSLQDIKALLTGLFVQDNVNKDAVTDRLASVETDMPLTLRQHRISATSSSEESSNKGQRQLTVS

HEK-293FT cells = assay: Cell viability of HEK-293FT cells; format: cell-based, human; details: 1 µM
NR2F2 [4] = assay: NR2F2 reporter activity in HEK-293FT cells; format: cell-based; details: 1 µM
How it was run: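 HEK-293FT cells plated at 5 x 10^4 per well the day before, then PEI-transfected in antibiotic-free DMEM with 1% FBS. Each well received reporter plasmid, NHR plasmid and a Renilla normalisation plasmid. 24 h after transfection, test compound-BSA complexes diluted in 1% FBS medium were added. Dual luciferase read-out.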

NR2F2 [5] = details: at high concentrations; ref Kruse et al., 2008; cited from earlier work
RARA LBD = target: T1, RARA LBD (Homo sapiens, UniProt P10276); assay: Metabolite pull-down with FLAG-tagged control LBD and LC-MS; format: binding; details: C18+ mode; 500 nM all-trans-retinoic acid in medium; p-value 0.01
T1 sequence (P10276 183-417 limits assumed): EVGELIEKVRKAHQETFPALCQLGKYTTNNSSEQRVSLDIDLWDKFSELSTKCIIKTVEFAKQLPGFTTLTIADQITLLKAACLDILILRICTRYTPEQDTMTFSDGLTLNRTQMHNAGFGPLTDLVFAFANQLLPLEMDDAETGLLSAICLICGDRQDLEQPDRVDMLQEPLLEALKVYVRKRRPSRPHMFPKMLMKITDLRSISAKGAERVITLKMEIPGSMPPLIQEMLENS

NR2F1 LBD = target: T2, NR2F1 LBD (Mus musculus, UniProt Q60632); assay: Metabolite pull-down / displacement with FLAG-tagged LBD and LC-MS; format: binding; details: 500 nM retinoic acid in medium
T2 sequence (Q60632 183-422): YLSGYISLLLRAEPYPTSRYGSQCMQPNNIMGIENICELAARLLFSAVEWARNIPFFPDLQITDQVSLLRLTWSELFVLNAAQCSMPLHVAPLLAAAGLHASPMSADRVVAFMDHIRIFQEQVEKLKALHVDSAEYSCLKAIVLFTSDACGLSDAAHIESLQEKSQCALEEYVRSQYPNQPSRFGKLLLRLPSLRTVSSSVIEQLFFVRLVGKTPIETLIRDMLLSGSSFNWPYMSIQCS

NR2F1/2 = details: read-out: Kd for NR2F1/2; ref Kruse et al., 2008; cited from earlier work
[6] = target: fluorescein-labeled SRC2-2 peptide; assay: fluorescence polarisation
[7] = target: fluorescein-labeled SRC2-2 peptide; assay: fluorescence polarisation; remark: listed apart in the source
[8] = target: fluorescein-labeled SRC2-2 peptide; assay: fluorescence polarisation; remark: listed apart in the source
[9] = 1 µM from day 1, WT, day 6, bulk RNA-seq

## CCC/C=C\CCCCCCCCCC[C@@H](O)[C@H](C)N [1-deoxySO-14Z, 1-deoxysphingosine (14Z)]
[1]
  cardiac development in embryo cultures: partially rescued
[2]
  gene expression in DKO cultures: minimally affected
[2]; 1.5 µM from day 3
  fraction of TNNT2+ cells in DKO cultures: did not increase
Mouse LECs; 4OH-TMX, medium with D-erythroSO, Figure S3C
  number of viable cells in Sptlc2 deleted cultures: restored
Mouse LECs; within 24 hours after 4OH-TMX
  other lymphatic endothelial markers (LYVE1 and NR2F2): no effects were observed
Mouse LECs; within 24 hours after 4OH-TMX, versus vehicle
  PROX1 levels in LECs: partially restored

## CCCCCCCCCCCCC/C=C/[C@@H](O)[C@H](C)N [1-deoxysphingosine]
[2]; WT, 1.5 µM from day 3, FACS day 9
  fraction of TNNT2+ cells in WT cultures: increased
[2]; WT, day 9
  number of genes decreased by >2-fold versus vehicle: 464
  number of genes increased by >2-fold versus vehicle: 265

## COc1ccc(O)c2ccccc12 [4-methoxy-1-naphthol]
[3]
  activity of the NR2F1(LBD)-GAL4(DBD) fusion protein: inhibited

## CCCCCCCCCCCCC/C=C/[C@@H](O)[C@@H](N)CO [D-erythroSO, D-erythro-sphingosine]
[2]
  gene expression in DKO cultures: minimally affected
[2]; 1.5 µM from day 3
  fraction of TNNT2+ cells in DKO cultures: did not increase

## CCCCCCC(=O)CCCCCC/C=C/C[C@@H](O)[C@H](O)[C@@](N)(CO)C(=O)O [myriocin]
HEK-293FT cells
  cell viability: without loss of cell viability
[2]; [9]
  number of downregulated genes versus vehicle: 850
  number of upregulated genes versus vehicle: 1121
NR2F2 [4]
  NR2F2 reporter activity: partially suppress

## CC1=C(/C=C/C(C)=C/C=C/C(C)=C/C(=O)O)C(C)(C)CCC1 [retinoic acid, all-trans retinoic acid]
NR2F2 [5]
  agonist activity on NR2F2: weak agonist
RARA LBD
  enrichment in RARA but not NR2F1 samples: 14.76 fold
NR2F1 LBD
  metabolites with exact masses detected in the NR2F1 samples: no such metabolites were detected
NR2F1/2
  Kd: 26000 nM

## NR2F1/2-LBD
[6]
  Kd: 68 nM
[7]
  Kd: > 300 nM
[8]
  Kd: > 300 nM
